Assay results reported in ChEMBL document CHEMBL1129475, “Water soluble inhibitors of topoisomerase I: quaternary salt derivatives of camptothecin” (J Med Chem, 1996).
Converted amounts (≈) assume the structure as drawn.

Columns and labels:
[1] = Solubility was measured in D2O using 1H NMR integration of the C-20 ethyl group against internal standard 1,4-dioxane; format: physicochemical
Outline: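 Compound equilibrated ≥30 min in D2O containing 1,4-dioxane (0.015 M standardized solution) as internal standard, then filtered. 300-MHz ¹H spectrum; the C-18 methyl triplet at 0.8–0.9 ppm was integrated against the dioxane signal at 3.75 ppm.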

SK-VLB = assay: Human tumor cell cytotoxicity assay was performed using MTT (SKVLB cell line ); format: functional, cell-based
[2] = MDR ratio is defined as the quotient of SKVLB IC50/SKOV3 IC50; format: functional
Outline: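 Ratio of SKVLB IC50 to SKOV3 IC50, each from the 96 h MTT cytotoxicity assay with a four-parameter logistic fit.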

SK-OV-3 = assay: Human tumor cell cytotoxicity assay was performed using MTT (SK-OV3 cell line ); format: functional, cell-based
HT-29 = assay: Human tumor cell cytotoxicity assay was performed using MTT (HT-29 cell line ); format: functional, cell-based
Mus musculus [3] = assay: Mean body weight loss for animals in all experimental conditions at dose 9.5 mg/Kg in HT-29 human colon xenograft infected mice; format: functional
Outline: (§1)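 Female nu/nu mice (18-24 g) carrying subcutaneous HT-29 flank tumors; N=6 per group. Compound given s.c. twice weekly for 5 weeks over a dose range including the highest dose found in naive mice. Caliper tumor volume = length×width²/2. T/B = tumor volume at end of treatment over initial volume. Body weight monitored; mean weight loss per group.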

Mus musculus [4] = species: Mus musculus; assay: Maximally tolerated dose that caused <=30% body weight loss in mice; format: functional
Outline: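 Highest single s.c. bolus dose in tumor-free nude mice causing ≤30% body weight loss.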

Mus musculus [5] = assay: Compound was tested for number of deaths of the animals at a dose of 10.5 mg/Kg in mice; format: ADME, organism-based; conditions: in vivo; outline: as §1
Mus musculus [6] = assay: Efficacy against HT-29 human colon xenograft infected mice expressed as tumor growth ratio at dose 10.5 mg/Kg; format: functional; outline: as §1
Mus musculus [7] = assay: Compound was tested for number of deaths of the animals at a dose of 9.5 mg/Kg in mice; format: ADME, organism-based; conditions: in vivo; outline: as §1
Mus musculus [8] = assay: Delay in tumor growth in drug treated animals compared to controls at a dose of 100(mg/kg); format: functional
Outline: (§2)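 Tumor growth delay in nude mice with HT-29 xenografts, N=6. The dose from a single s.c. bolus in tumor-free mice was split into three s.c. portions given over one day. T/C = difference in days for tumors to reach 500% of initial volume, treated versus control.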

Mus musculus [9] = assay: Efficacy against HT-29 human colon xenograft infected mice expressed as tumor growth ratio at dose 11 mg/Kg; format: functional
Outline: (§3)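 Female nu/nu mice (18-24 g) bearing subcutaneous HT-29 flank tumours, N=6 per group. Dosed subcutaneously twice weekly for 5 weeks over a dose range that included the highest dose, which was set in naive mice. Caliper volume = length×width²/2. T/B = group mean tumour volume at end of treatment divided by initial mean volume.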

Mus musculus [10] = assay: Compound was tested for number of deaths of the animals at a dose of 11 mg/Kg in mice; format: ADME, organism-based; conditions: in vivo; outline: as §1
Mus musculus [11] = assay: Mean body weight loss for animals in all experimental conditions at dose 10.5 mg/Kg in HT-29 human colon xenograft infected mice; format: functional; outline: as §1
Mus musculus [12] = assay: Mean body weight loss for animals in all experimental conditions at dose 11 mg/Kg in HT-29 human colon xenograft infected mice; format: functional; outline: as §1
Mus musculus [13] = assay: Efficacy against HT-29 human colon xenograft infected mice expressed as tumor growth ratio at dose 9.5 mg/Kg; format: functional; outline: as §1
Mus musculus [14] = assay: Delay in tumor growth in drug treated animals compared to controls at a dose of 80(mg/kg); format: functional; outline: as §2
Mus musculus [15] = assay: Compound was tested for number of deaths of the animals at a dose of 8 mg/Kg in mice; format: ADME, organism-based; conditions: in vivo; outline: as §1
Mus musculus [16] = assay: Mean body weight loss for animals in all experimental conditions at dose 12 mg/Kg in HT-29 human colon xenograft infected mice; format: functional; outline: as §1
Mus musculus [17] = assay: Efficacy against HT-29 human colon xenograft infected mice expressed as tumor growth ratio at dose 8 mg/Kg; format: functional; outline: as §1
Mus musculus [18] = assay: Mean body weight loss for animals in all experimental conditions at dose 8 mg/Kg in HT-29 human colon xenograft infected mice; format: functional; outline: as §1
Mus musculus [19] = assay: Mean body weight loss for animals in all experimental conditions at dose 14 mg/Kg in HT-29 human colon xenograft infected mice; format: functional; outline: as §1
Mus musculus [20] = assay: Compound was tested for number of deaths of the animals at a dose of 14 mg/Kg in mice; format: ADME, organism-based; conditions: in vivo; outline: as §1
Mus musculus [21] = assay: Efficacy against HT-29 human colon xenograft infected mice expressed as tumor growth ratio at dose 14 mg/Kg; format: functional; outline: as §1
Mus musculus [22] = assay: Efficacy against HT-29 human colon xenograft infected mice expressed as tumor growth ratio at dose 12 mg/Kg; format: functional; outline: as §1
Mus musculus [23] = assay: Compound was tested for number of deaths of the animals at a dose of 12 mg/Kg in mice; format: ADME, organism-based; conditions: in vivo; outline: as §1
Mus musculus [24] = assay: Delay in tumor growth in drug treated animals compared to controls at a dose of 48(mg/kg); format: functional; outline: as §2
Mus musculus [25] = assay: Compound was tested for number of deaths of the animals at a dose of 7 mg/Kg in mice; format: ADME, organism-based; conditions: in vivo; outline: as §1
Mus musculus [26] = assay: Efficacy against HT-29 human colon xenograft infected mice expressed as tumor growth ratio at dose 5 mg/Kg; format: functional; outline: as §3
Mus musculus [27] = assay: Efficacy against HT-29 human colon xenograft infected mice expressed as tumor growth ratio at dose 7 mg/Kg; format: functional; outline: as §3
Mus musculus [28] = assay: Compound was tested for number of deaths of the animals at a dose of 9 mg/Kg in mice; format: ADME, organism-based; conditions: in vivo; outline: as §1
Mus musculus [29] = assay: Delay in tumor growth in drug treated animals compared to controls at a dose of 54(mg/kg); format: functional
Mus musculus [30] = assay: Mean body weight loss for animals in all experimental conditions at dose 9 mg/Kg in HT-29 human colon xenograft infected mice; format: functional
Outline: (§4)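 HT-29 subcutaneous xenografts in female nu/nu mice, N=6 per group. Subcutaneous dosing twice weekly for 5 weeks. Body weight was monitored and reported as mean percent loss per group. A loss of 30% or more was considered lethal.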

Mus musculus [31] = assay: Compound was tested for number of deaths of the animals at a dose of 5 mg/Kg in mice; format: ADME, organism-based; conditions: in vivo; outline: as §1
Mus musculus [32] = assay: Mean body weight loss for animals in all experimental conditions at dose 5 mg/Kg in HT-29 human colon xenograft infected mice; format: functional; outline: as §4
Mus musculus [33] = assay: Mean body weight loss for animals in all experimental conditions at dose 7 mg/Kg in HT-29 human colon xenograft infected mice; format: functional; outline: as §4
Mus musculus [34] = assay: Efficacy against HT-29 human colon xenograft infected mice expressed as tumor growth ratio at dose 9 mg/Kg; format: functional; outline: as §3

Compound CC[C@@]1(O)C(=O)OCc2c1cc1n(c2=O)Cc2c-1nc1cc3c(cc1c2Cn1ccnc1)OCCO3 has a solubility [1] of under 500 µg/mL.
Work on CC[C@@]1(O)C(=O)OCc2c1cc1n(c2=O)Cc2c-1nc1cc3c(cc1c2Cn1cc[n+](C)c1)OCCO3 yielded a solubility [1] of 1300 µg/mL.
CC[C@@]1(O)C(=O)OCc2c1cc1n(c2=O)Cc2c-1nc1cc3c(cc1c2C[n+]1ccccn1)OCO3 showed an IC50 (SK-VLB) of 130 nM, a Ratio [2] of 2 and a solubility [1] of over 3100 µg/mL. The IC50 (SK-OV-3) was 83 nM.
Compound CC[C@@]1(O)C(=O)OCc2c1cc1n(c2=O)Cc2c-1nc1cc3c(cc1c2C[n+]1ccccc1)OCCO3 has an IC50 (HT-29) of 84 nM, an IC50 (SK-VLB) of 84 nM and a Ratio [2] of 1. For the same compound, the solubility [1] was 1800 µg/mL and the IC50 (SK-OV-3) was 85 nM.
In the case of CC[C@@]1(O)C(=O)OCc2c1cc1n(c2=O)Cc2c-1nc1cc3c(cc1c2Cn1cc[n+](C)c1)OCO3, the IC50 (HT-29) is reported as 75 nM, the IC50 (SK-VLB) is reported as 1000 nM and the Ratio [2] is reported as 9. It also gave a BW loss (Mus musculus [3]) of 4%, an MTD (Mus musculus [4]) of 100 mg/kg and a Deaths (Mus musculus [5]) of 0. The Efficacy (Mus musculus [6]) was 3.84, the Deaths (Mus musculus [7]) was 0 and the T/C (Mus musculus [8]) was 14 days. The Efficacy (Mus musculus [9]) was 2.85, the solubility [1] was over 3500 µg/mL and the IC50 (SK-OV-3) was 110 nM. For the same compound, the Deaths (Mus musculus [10]) was 0, the BW loss (Mus musculus [11]) was 12% and the BW loss (Mus musculus [12]) was 16%. For the same compound, the Efficacy (Mus musculus [13]) was 6.74.
CC[C@@]1(O)C(=O)OCc2c1cc1n(c2=O)Cc2c-1nc1cc3c(cc1c2C[n+]1cccc(CO)c1)OCCO3 showed a solubility [1] of 1200 µg/mL.
Work on CC[C@@]1(O)C(=O)OCc2c1cc1n(c2=O)Cc2c-1nc1cc3c(cc1c2C[n+]1ccccn1)OCCO3 yielded an IC50 (SK-VLB) of 94 nM, a Ratio [2] of 1 and a solubility [1] of 910 µg/mL. For the same compound, the IC50 (SK-OV-3) was 69 nM.
With CC[C@@]1(O)C(=O)OCc2c1cc1n(c2=O)Cc2c-1nc1cc3c(cc1c2C[n+]1ccccc1)OCO3 the IC50 (HT-29) was 70 nM, the IC50 (SK-VLB) was 72 nM and the Ratio [2] was 1. It also gave an MTD (Mus musculus [4]) of over 100 mg/kg, a T/C (Mus musculus [8]) of 4 days and a solubility [1] of over 4500 µg/mL. It also gave an IC50 (SK-OV-3) of 74 nM.
CC[C@@]1(O)C(=O)OCc2c1cc1n(c2=O)Cc2c-1nc1cc3c(cc1c2C[n+]1ccncc1)OCCO3 gave an IC50 (HT-29) of 16 nM, an IC50 (SK-VLB) of 870 nM and a Ratio [2] of 80. It also gave a T/C (Mus musculus [14]) of 14 days, a Deaths (Mus musculus [15]) of 0 and an MTD (Mus musculus [4]) of 100 mg/kg. It also gave a BW loss (Mus musculus [16]) of 27%, an Efficacy (Mus musculus [17]) of 2.1 and a solubility [1] of 1400 µg/mL. The IC50 (SK-OV-3) was 11 nM, the BW loss (Mus musculus [18]) was 21% and the BW loss (Mus musculus [19]) was 13%. The Deaths (Mus musculus [20]) was 0, the Efficacy (Mus musculus [21]) was 0.32 and the Efficacy (Mus musculus [22]) was 0.7. The Deaths (Mus musculus [23]) was 0.
CC[C@@]1(O)C(=O)OCc2c1cc1n(c2=O)Cc2c-1nc1cc3c(cc1c2C[n+]1ccc(CO)cc1)OCCO3 gave a solubility [1] of 1100 µg/mL.
In the case of CC[C@@]1(O)C(=O)OCc2c1cc1n(c2=O)Cc2c-1nc1cc3c(cc1c2C[n+]1ccncc1)OCO3, the IC50 (HT-29) is reported as 46 nM, the IC50 (SK-VLB) is reported as 23 nM and the Ratio [2] is reported as 4. The MTD (Mus musculus [4]) was 80 mg/kg, the solubility [1] was 1400 µg/mL and the IC50 (SK-OV-3) was 6 nM. For the same compound, the T/C (Mus musculus [24]) was 11 days.
CC[C@@]1(O)C(=O)OCc2c1cc1n(c2=O)Cc2c-1nc1cc3c(cc1c2Cn1ccnc1)OCO3 gave a solubility [1] of under 500 µg/mL.
Work on CC[C@@]1(O)C(=O)OCc2c1cc1n(c2=O)Cc2cc3c(CN(C)C)c(O)ccc3nc2-1 [TOPOTECAN] yielded a Deaths (Mus musculus [25]) of 0, an Efficacy (Mus musculus [26]) of 8.6 and an Efficacy (Mus musculus [27]) of 7. The MTD (Mus musculus [4]) was 54 mg/kg, the Efficacy (Mus musculus [9]) was 2.9 and the solubility [1] was 2100 µg/mL (≈ 4.98 mM). The Deaths (Mus musculus [28]) was 2, the Deaths (Mus musculus [10]) was 0 and the T/C (Mus musculus [29]) was 10 days. For the same compound, the BW loss (Mus musculus [30]) was 17%, the BW loss (Mus musculus [12]) was 23% and the Deaths (Mus musculus [31]) was 0. The BW loss (Mus musculus [32]) was 15%, the BW loss (Mus musculus [33]) was 11% and the Efficacy (Mus musculus [34]) was 4.3.
Work on COc1cccc2c1C(=O)c1c(O)c3c(c(O)c1C2=O)C[C@@](O)(C(=O)CO)C[C@@H]3O[C@H]1C[C@H](N)[C@H](O)[C@H](C)O1 [DOXORUBICIN] yielded a Ratio [2] of 160 and a solubility [1] of over 2000 µg/mL.
In the case of CC[C@@]1(O)C(=O)OCc2c1cc1n(c2=O)Cc2c-1nc1cc3c(cc1c2C[n+]1cccc(CO)c1)OCO3, the IC50 (HT-29) is reported as 13 nM, the IC50 (SK-VLB) is reported as 23 nM and the Ratio [2] is reported as 2. For the same compound, the MTD (Mus musculus [4]) was over 100 mg/kg, the T/C (Mus musculus [8]) was 9 days and the solubility [1] was over 4400 µg/mL. It also gave an IC50 (SK-OV-3) of 11 nM.
